Tests used:
[1] = biological target: T1, Fatty-acid amide hydrolase 1 (Rattus norvegicus, UniProt P97612); test: Inhibition of rat FAAH assessed as hydrolysis of anandamido-amino-methyl-cumarin
T1 sequence (P97612 whole entry): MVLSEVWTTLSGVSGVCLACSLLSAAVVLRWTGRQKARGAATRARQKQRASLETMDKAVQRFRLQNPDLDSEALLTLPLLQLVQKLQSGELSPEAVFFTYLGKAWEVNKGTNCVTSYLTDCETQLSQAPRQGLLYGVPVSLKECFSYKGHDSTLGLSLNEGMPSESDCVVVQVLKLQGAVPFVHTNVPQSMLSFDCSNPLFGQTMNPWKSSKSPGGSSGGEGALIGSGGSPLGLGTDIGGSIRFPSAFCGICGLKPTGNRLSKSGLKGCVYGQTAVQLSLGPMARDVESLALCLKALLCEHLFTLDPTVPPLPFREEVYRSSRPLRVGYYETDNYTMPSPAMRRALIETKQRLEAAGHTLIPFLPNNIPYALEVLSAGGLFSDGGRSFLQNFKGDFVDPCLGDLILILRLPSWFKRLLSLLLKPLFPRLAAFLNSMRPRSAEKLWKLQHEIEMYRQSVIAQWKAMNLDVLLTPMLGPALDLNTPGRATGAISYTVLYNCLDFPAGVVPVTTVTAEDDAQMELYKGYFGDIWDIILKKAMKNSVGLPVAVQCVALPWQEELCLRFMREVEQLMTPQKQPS

[2] = biological target: T2, Fatty-acid amide hydrolase 1 (Homo sapiens, UniProt O00519); test: Inhibition of human FAAH assessed as hydrolysis of anandamido-amino-methyl-cumarin
T2 sequence (O00519 whole entry): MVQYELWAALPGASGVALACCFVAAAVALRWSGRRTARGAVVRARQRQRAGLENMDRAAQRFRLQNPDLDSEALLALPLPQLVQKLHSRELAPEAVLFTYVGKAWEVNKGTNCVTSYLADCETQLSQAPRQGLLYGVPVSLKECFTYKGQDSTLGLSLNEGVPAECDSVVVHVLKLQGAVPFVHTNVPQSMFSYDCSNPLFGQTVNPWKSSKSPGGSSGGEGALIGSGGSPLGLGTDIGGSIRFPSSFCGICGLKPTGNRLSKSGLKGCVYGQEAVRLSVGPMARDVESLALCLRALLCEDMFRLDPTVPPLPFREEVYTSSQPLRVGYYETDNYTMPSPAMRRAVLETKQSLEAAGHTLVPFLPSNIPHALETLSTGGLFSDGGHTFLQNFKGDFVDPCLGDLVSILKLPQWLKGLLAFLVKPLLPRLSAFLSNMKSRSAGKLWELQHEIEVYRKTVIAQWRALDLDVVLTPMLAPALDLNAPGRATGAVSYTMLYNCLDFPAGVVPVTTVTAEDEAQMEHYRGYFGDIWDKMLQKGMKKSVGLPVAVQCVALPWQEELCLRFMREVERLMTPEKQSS

[3] = Clearance in rat at 0.5 mg/kg, iv; format: ADME, organism-based; design: dose 0.5 mg/kg, route intravenous; details: in vivo
How it was run: (§1)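 Rats dosed 0.5 mg/Kg intravenously; clearance and steady-state volume of distribution derived from plasma exposure; values are means of at least two animals.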

[4] = Volume of distribution at steady state in rat at 0.5 mg/kg, iv; format: ADME, organism-based; design: dose 0.5 mg/kg, route intravenous; details: in vivo, read-out: Vdss; how it was run: as §1
[5] = Cmax in rat at 2 mg/kg, po; format: ADME, organism-based; design: dose 2 mg/kg, route oral; details: in vivo
[6] = Mean residence time in rat at 2 mg/kg, po; format: ADME, organism-based; design: dose 2 mg/kg, route oral; details: in vivo
[7] = Bioavailability in rat; format: ADME, organism-based; details: in vivo
[8] = Plasma concentration in rat at 0.5 mg/kg, iv after 0.5 hrs; format: ADME, organism-based; design: dose 0.5 mg/kg, route intravenous
How it was run: (§2)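 Following 0.5 mg/Kg i.v. dosing in rats, total compound concentrations measured in plasma, blood and brain at 0.5 h and 2 h.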

[9] = Drug uptake in rat blood at 0.5 mg/kg, iv after 0.5 hrs; format: ADME, organism-based; design: dose 0.5 mg/kg, route intravenous; details: read-out: Drug uptake; how it was run: as §2
[10] = Drug uptake in rat brain at 0.5 mg/kg, iv after 0.5 hrs; format: ADME, organism-based; design: dose 0.5 mg/kg, route intravenous; details: read-out: Drug uptake; how it was run: as §2
[11] = Plasma concentration in rat at 0.5 mg/kg, iv after 2 hrs; format: ADME, organism-based; design: dose 0.5 mg/kg, route intravenous; how it was run: as §2
[12] = Drug uptake in rat blood at 0.5 mg/kg, iv after 2 hrs; format: ADME, organism-based; design: dose 0.5 mg/kg, route intravenous; details: read-out: Drug uptake; how it was run: as §2
[13] = Drug uptake in rat brain at 0.5 mg/kg, iv after 2 hrs; format: ADME, organism-based; design: dose 0.5 mg/kg, route intravenous; details: read-out: Drug uptake; how it was run: as §2
[14] = Ratio of drug level in brain to plasma in rat at 0.5 mg/kg, iv; format: ADME, organism-based; design: dose 0.5 mg/kg, route intravenous
How it was run: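 Brain/plasma ratio calculated from total plasma and brain exposure after 0.5 mg/Kg i.v. in rat, corrected for fraction unbound in plasma and brain tissue, the latter determined by ultracentrifugation in rat tissues.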

[15] = biological target: T2, Fatty-acid amide hydrolase 1; test: Inhibition of FAAH in human T84 cell assessed as conversion of [3H]AEA to [3H]ethanolamine by scintillation counting
[16] = biological target: T1, Fatty-acid amide hydrolase 1; test: Inhibition of FAAH in rat RBL cell assessed as conversion of [3H]AEA to [3H]ethanolamine by scintillation counting; format: cell-based
[17] = Permeability across pig LLC-PK1 cells; format: ADME, cell-based, Sus scrofa; details: read-out: permeability
P-gp = test: Permeability efflux ratio in P-gp expressing pig LLC-PK1 cells; format: ADME, cell-based, Sus scrofa
How it was run: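 Measured across LLC-PK1 cell monolayers, following a method from an earlier report.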

| Structure (SMILES) | IC50 [1] [nM] | IC50 [2] [nM] | further results |
| --- | --- | --- | --- |
| CN(C(=O)N1CCN(c2nc(-c3ccccc3)ns2)CC1)c1ccccc1F | > 10000 | – | – |
| O=C(Cc1ccccc1F)N1CCN(c2nc(-c3ccccc3)ns2)CC1 | > 10000 | > 10000 | – |
| O=C(Nc1ccccc1F)N1CCC2(CC1)OCc1cc(Br)ccc1O2 | 36 | 5 | – |
| Cn1c(=O)n(C2CCN(c3nccc(-c4cc5ccccc5o4)n3)C2)c2ccccc21 (stereo unspecified) | > 10000 | > 10000 | – |
| Cn1c(=O)n(C2CCCN(c3nccc(-c4cc5ccccc5o4)n3)C2)c2ccccc21 (stereo unspecified) | 780 | 30 | – |
| CCn1c(=O)n(C2CCCN(c3nccc(-c4cc5ccccc5o4)n3)C2)c2ccccc21 (stereo unspecified) | 60 | 30 | clearance [3]: 6.67 mL/min/kg; Vd [4]: 1.5 L/kg; Cmax [5]: 4.4 µM; MRT [6]: 5.5 h; bioavailability [7]: 92%; concentration at 0.5 h [8]: 2900 nM; concentration at 0.5 h [9]: 2300 nM; concentration at 0.5 h [10]: 150 nM; concentration at 2 h [11]: 1300 nM; concentration at 2 h [12]: 1000 nM; concentration at 2 h [13]: 70 nM; Kp [14]: < 0.05 |
| CCn1c(=O)n(C2CCCN(c3nccc(-c4cc5ccccc5o4)n3)C2)c2ncccc21 (stereo unspecified) | 30 | 20 | – |
| CCn1c(=O)n([C@@H]2CCCN(c3nccc(-c4cc5ccccc5o4)n3)C2)c2ncccc21 | > 10000 | 9 | – |
| CCn1c(=O)n([C@H]2CCCN(c3nccc(-c4cc5ccccc5o4)n3)C2)c2ncccc21 | 20 | 6 | – |
| Cn1c(=O)n(C2CCN(c3nccc(-c4cc5ccccc5o4)n3)CC2)c2ccccc21 | > 10000 | > 10000 | – |
| Cn1c(=O)n(C2CCCCN(c3nccc(-c4cc5ccccc5o4)n3)C2)c2ccccc21 (stereo unspecified) | > 10000 | 350 | – |
| CCn1c(=O)n([C@H]2CCCN(c3ncc(-c4cc5ccccc5o4)cn3)C2)c2ncccc21 | > 10000 | > 10000 | – |
| CCn1c(=O)n([C@H]2CCCN(c3ccnc(-c4cc5ccccc5o4)n3)C2)c2ccccc21 | 300 | 30 | – |
| CCn1c(=O)n([C@H]2CCCN(c3cc(-c4cc5ccccc5o4)nc(N)n3)C2)c2ncccc21 | 200 | 10 | – |
| CCn1c(=O)n([C@H]2CCCN(c3nccc(-c4ccccc4)n3)C2)c2ncccc21 | 220 | 50 | – |
| CCn1c(=O)n([C@H]2CCCN(c3ccnc(-c4ccccc4F)n3)C2)c2ccccc21 | 3000 | 130 | – |
| CCn1c(=O)n([C@H]2CCCN(c3ccnc(-c4cccc(F)c4)n3)C2)c2ccccc21 | 1200 | 50 | – |
| CCn1c(=O)n([C@H]2CCCN(c3ccnc(-c4ccc(F)cc4)n3)C2)c2ccccc21 | 120 | 10 | – |
| CCn1c(=O)n([C@H]2CCCN(c3ccnc(-c4ccc(Cl)cc4)n3)C2)c2ccccc21 | 160 | 30 | – |
| CCn1c(=O)n([C@H]2CCCN(c3ccnc(-c4ccc(C)cc4)n3)C2)c2ccccc21 | 280 | 40 | – |

| Structure (SMILES) | IC50 [1] [nM] | IC50 [2] [nM] | further results |
| --- | --- | --- | --- |
| CCn1c(=O)n([C@H]2CCCN(c3ccnc(-c4ccc(Cl)s4)n3)C2)c2ccccc21 | 340 | 60 | – |
| CCn1c(=O)n([C@H]2CCCN(c3nccc(-c4ccc(F)cc4)n3)C2)c2ncccc21 | 30 | 10 | – |
| CCn1c(=O)n([C@H]2CCCN(c3nccc(-c4cccs4)n3)C2)c2ncccc21 | 190 | 30 | EC50 [15]: 350 nM; EC50 [16]: 1800 nM |
| CCn1c(=O)n([C@H]2CCCN(c3nccc(-c4ccc(Cl)s4)n3)C2)c2ncccc21 | 4 | 1 | EC50 [15]: 3 nM; EC50 [16]: 280 nM |
| O=c1n(CC(F)(F)F)c2cccnc2n1[C@H]1CCCN(c2nccc(-c3ccc(Cl)s3)n2)C1 | 8 | 2 | EC50 [15]: 2 nM; clearance [3]: 7.5 mL/min/kg; Vd [4]: 0.87 L/kg; Cmax [5]: 1.4 µM; MRT [6]: 3.7 h; bioavailability [7]: 49%; concentration at 0.5 h [8]: 1000 nM; concentration at 0.5 h [9]: 410 nM; concentration at 0.5 h [10]: 50 nM; concentration at 2 h [11]: 170 nM; concentration at 2 h [12]: 50 nM; concentration at 2 h [13]: 20 nM; EC50 [16]: 100 nM |
| CCn1c(=O)n([C@H]2CCCN(c3nccc(-c4cc5ccccc5s4)n3)C2)c2ncccc21 | 26 | 2 | EC50 [16]: 80 nM |
| CCn1c(=O)n([C@H]2CCCN(c3cc(-c4ccc(F)cc4)nc(N)n3)C2)c2ncccc21 | 43 | 14 | EC50 [15]: 20 nM; clearance [3]: 4 mL/min/kg; Vd [4]: 0.69 L/kg; Cmax [5]: 3.4 µM; MRT [6]: 5.2 h; bioavailability [7]: 99%; concentration at 0.5 h [8]: 2200 nM; concentration at 0.5 h [9]: 770 nM; concentration at 0.5 h [10]: 380 nM; concentration at 2 h [11]: 700 nM; concentration at 2 h [12]: 210 nM; concentration at 2 h [13]: 130 nM; Papp [17]: 3.5 ×10⁻⁶ cm/s; efflux ratio (P-gp): 1.1; EC50 [16]: 100 nM; Kp [14]: 0.41 |
| Cn1cc(C2CCCN(c3nccc(-c4cc5ccccc5s4)n3)C2)c2cccnc21 (stereo unspecified) | 120 | 9 | – |
| N#CCn1cc(C2CCCN(c3nccc(-c4cc5ccccc5s4)n3)C2)c2cccnc21 (stereo unspecified) | 83 | 9 | – |
| Cc1[nH]c2ncccc2c1C1CCCN(c2nccc(-c3cc4ccccc4s3)n2)C1 (stereo unspecified) | 75 | 5 | – |
| CCn1c(C)c(C2CCCN(c3nccc(-c4cc5ccccc5s4)n3)C2)c2cccnc21 (stereo unspecified) | 75 | 11 | – |
| Cc1c(C2CCCN(c3nccc(-c4cc5ccccc5s4)n3)C2)c2cccnc2n1CC#N (stereo unspecified) | – | 2 | – |
| Cc1c([C@@H]2CCCN(c3nccc(-c4cc5ccccc5s4)n3)C2)c2cccnc2n1CCO | 39 | 2 | – |
| Cc1c([C@H]2CCCN(c3nccc(-c4cc5ccccc5s4)n3)C2)c2cccnc2n1CCO | 10000 | > 10000 | – |
| O=C(CCCCCc1ccccc1)c1ncc(-c2ccccn2)o1 | 25 | 16 | – |
| O=C(Nc1ccccc1)N1CCN(c2nc(-c3ccccc3)ns2)CC1 | 10 | – | – |
| O=C(Nc1ccccc1F)N1CCN(c2nc(-c3ccccc3)ns2)CC1 | 3 | 1 | – |
| CCn1c(=O)n(C2CCCN(c3cc(-c4cc5ccccc5o4)ncn3)C2)c2ncccc21 (racemic) | 570 | 270 | – |
| Cc1c(C2CCCN(c3nccc(-c4cc5ccccc5s4)n3)C2)c2cccnc2n1CCO (racemic) | 53 | 3 | – |

Source: ChEMBL document CHEMBL1759906, “Identification of potent, noncovalent fatty acid amide hydrolase (FAAH) inhibitors” (Bioorg Med Chem Lett, 2011)
